KCNK9 inh: inhibitors of human KCNK9 two-pore domain potassium channel | Q9NPC2 | HEK293 KCNK9, FluxOR thallium flux fluorescence; active compounds read low | B-score at 10 µM | 310,000 compounds, 1.2% hits | AID 488922;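 active means ratio B-score over 3 SD below the library mean, with starting fluorescence within 5 SD of its mean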;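 further: negative B-score means less thallium flux so channel inhibition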
KCNK3 block: human KCNK3 channel inhibition, primary screen; O14649; CHO-KCNK3 thallium flux, FluxOR fluorescence; active compounds read low; B-score at 10 µM; 340,000 compounds, 0.84% hits; AID 602410;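 active means B-score under library mean minus 4 SD, starting fluorescence ratio at most library mean plus 5 SD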;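 further: more negative B-score means stronger inhibition of thallium flux through KCNK3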
Target sequence (O14649 whole entry, looked up): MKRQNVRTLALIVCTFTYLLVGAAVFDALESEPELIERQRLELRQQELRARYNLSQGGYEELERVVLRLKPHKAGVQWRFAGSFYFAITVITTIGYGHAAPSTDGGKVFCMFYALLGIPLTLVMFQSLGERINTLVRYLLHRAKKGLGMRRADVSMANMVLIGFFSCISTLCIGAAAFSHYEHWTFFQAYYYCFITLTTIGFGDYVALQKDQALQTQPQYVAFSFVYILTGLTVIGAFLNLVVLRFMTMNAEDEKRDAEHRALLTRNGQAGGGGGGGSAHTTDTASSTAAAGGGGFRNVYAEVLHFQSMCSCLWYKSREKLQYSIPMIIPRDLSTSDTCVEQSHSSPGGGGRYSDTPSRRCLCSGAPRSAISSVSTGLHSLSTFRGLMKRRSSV
KCNQ1 block: inhibitors of human KCNQ1 potassium channel; 310,000 compounds, 1.3% hits; AID 2642; CHO-K1 KCNQ1, FluxOR thallium flux fluorescence; active compounds read high; P51787; B-score at 10 µM;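 active means compounds whose thallium flux B-score, printed positive for inhibition, exceeds three library SD while starting fluorescence stays within three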;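 further: channel opened by potassium depolarization with thallium stimulus after 20 min compound exposure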
Kir21 inh: blocks the mouse Kir2.1 inward-rectifier potassium channel. P35561. HEK293-Kir2.1, FluxOR thallium flux fluorescence; active compounds read low. B-score at 10 µM. 310,000 compounds, 0.85% hits. AID 1672;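 active means fluorescence ratio B-score at or below minus 3 SD of library scores, with starting-brightness B-score within 2 SD, cut at about -4.2 in these data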;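 further: channel flux triggered by added potassium and thallium sulfate stimulus; B-score of peak minus minimum fluorescence over baseline after thallium stimulus; more negative B-score means stronger Kir2.1 block with less thallium influx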
hERG rescue: shields human hERG channel from block by proarrhythmic agents; CHO-hERG, FluxOR thallium flux, dofetilide IC70 present; activation (rescue from dofetilide block), less the hit threshold, % at 10 µM; 310,000 compounds, 0.51% hits; AID 1511;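 active means activation above the mean of controls blocked by dofetilide plus 5 SD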;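 further: thallium influx through hERG after potassium depolarization seen as dye fluorescence rise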
KCNQ1 pot: human KCNQ1 channel potentiation or activation; P51787; CHO-K1 KCNQ1, thallium flux FluxOR fluorescence; active compounds read high; B-score at 10 µM; 310,000 compounds, 0.35% hits; AID 2648;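 active means fluorescence ratio B-score, a plate-corrected score, at least three library SD, with initial intensity B-score within 5 SD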
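System: Stable KCNQ1 CHO-K1 line | Incubation: 90 min dye loading and 20 min compound exposure, both at room temperature | Measure: Ratio B score | Medium: Assay buffer for compound exposure, DMSO matched across wells | Compound dosing: Single-concentration screen | Probe or stimulus: K+/Tl+ depolarizing stimulus | Measured by: Kinetic FluxOR fluorescence, 10 s baseline plus 110 s post-stimulus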
KCNK9 inh conf: confirmation of human KCNK9 potassium channel inhibitors | shares compounds with KCNK9 inh | HEK293 KCNK9 cells, FluxOR thallium flux fluorescence | inhibition, % at 10 µM | 4,900 compounds, 43% hits;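 active means thallium signal inhibited by more than 5 SD of the compound-free buffer control wells, on both duplicate plates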;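 further: 0% = assay buffer control wells without compound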
Kir2-1 spec: tests whether KCNK9 modulators also affect mouse Kir2.1 | inhibition, % at 10 µM | shares compounds with KCNK9 inh | 4,900 compounds, 4% hits | Kir2.1 cells, FluxOR thallium flux fluorescence;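 active means thallium signal drop more than 5 SD beyond the mean of the no-compound control wells, seen in both duplicate plates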;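 further: signal is fluorescence rise after thallium addition divided by baseline fluorescence; plate controls were assay buffer only for no effect and full block by chlorpromazine control for full effect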
KCNK9 uninduced: second check of KCNK9 modulator effects in non-induced HEK293 cells; shares compounds with KCNK9 inh; FluxOR thallium flux; inhibition, % at 10 µM; 4,900 compounds, 40% hits; AID 492997;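 active means thallium signal drop beyond 5 SD of the untreated control mean, on both duplicate plates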;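 further: plate controls were buffer only IC0 wells for no effect and SID17386958 at its maximal inhibitory level for full effect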
KCNK3 confirm: human KCNK3 channel inhibition, confirmation assay | shares compounds with KCNK3 block | CHO-KCNK3 thallium flux, FluxOR fluorescence; 0% buffer, 100% carvedilol maximal block | ratio percent of control, % at 10 µM | 2,400 compounds, 99% hits | AID 651638;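 active means ratio percent of control, averaged over triplicates, above buffer control mean plus 5 SD, cut at about 64% in these data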;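 further: ratio is the fluorescence rise from min to max over baseline after thallium stimulus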
KCNK3 uninduced: KCNK3 inhibitor counter-screen hit in non-induced cells. shares compounds with KCNK3 block. non-induced KCNK3 parental cells, FluxOR thallium flux; active compounds read low. thallium flux ratio (lower = more inhibition) at 10 µM. 2,400 compounds, 40% hits. AID 651747;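 active means thallium flux ratio, averaged over three wells, more than 5 SD below the buffer control mean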;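 further: host cells are CHO cells without KCNK3 induction; ratio is peak minus trough fluorescence over baseline then normalized to buffer controls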
An asterisk follows results filed as active; i = inactive; . = no result shown. Shown are actives, neighbours in structure and some others; about 3.8% of the full set was active somewhere.

SMILES	KCNK9 inh	KCNK3 block	KCNQ1 block	Kir21 inh	hERG rescue	KCNQ1 pot	KCNK9 inh conf	Kir2-1 spec	KCNK9 uninduced	KCNK3 confirm	KCNK3 uninduced
COc1ccccc1NC(=O)c1ccc(NC(=O)CN(C)Cc2ccccc2F)cc1	-9.06*	-11.4*	i	1.04	-20.7	i	36.0%*	i	i	97.0*	i
Cc1ccc(SCC(=O)NCCSCc2ccccc2)cc1	i	i	i	-1.84	-9.9	i	i	i	i	.	.
COc1ccc(N=C2SC(CC(=O)Nc3ccccc3OC)C(=O)N2Cc2ccco2)cc1 (centres undefined)	i	i	i	1.97	-10.4	i	i	i	i	.	.
COc1ccc(-c2nnc(-c3ccc(C)cc3)o2)cc1	i	i	i	-0.69	-1.5	i	.	.	.	.	.
O=C(COC(=O)c1ccc(Cl)cc1)NC(=O)NC1CCCC1	.	i	.	.	.	.	.	.	.	.	.
COC(=O)C1=C(C)N=C2SC(C#N)=C(N)N2C1c1ccc(OCc2ccccc2)cc1 (centres undefined)	-16.6*	-9.91*	i	-2.39	-5.6	i	74.0%*	i	52.0%*	96.7*	0.149*
Cc1ccc(-n2[nH]c(C)c(C=Nc3cc(C)ccn3)c2=O)cc1	i	i	i	1.68	-1.4	i	.	.	.	.	.
CCc1cc2c(CN(C)Cc3ccccc3F)cc(=O)oc2cc1O	-8.47*	-14.7*	i	-5.91*	-20.2	i	41.5%*	i	i	113.7*	0.159*
COc1ccc(CNC(=O)CN(c2ccccc2)S(=O)(=O)c2ccccc2[N+](=O)[O-])cc1	i	i	i	1.26	-2.2	i	.	.	.	.	.
COc1ccccc1/C=N/NC(=O)c1cc2c(ccc3ccccc32)o1	i	-12.2*	i	-2.63	-25.8	i	.	.	.	85.3*	i
Cc1onc(-c2ccc(Cl)cc2)c1-c1ccnc(SCC(=O)Nc2ccc(C(C)C)cc2)n1	-9.6*	-11.4*	i	-2.13	-4.6	i	40.5%*	i	29.0%*	115.0*	i
O=C(NNC(=O)c1ccccc1OCc1ccccc1)c1ccccc1F	-9.76*	-11.4*	i	0.95	-13.4	i	29.0%*	i	23.5%*	117.7*	0.154*
Fc1ccc(N2CCN(Cc3cnc(N4CCOCC4)s3)CC2)cc1	i	i	i	1.91	3.9	i	.	.	.	.	.
Cc1cccc(C)c1NC(=O)c1ccc(-c2ccc(Cl)cc2Cl)o1	-16*	-9.01*	7*	-0.07	-8.5	i	51.0%*	i	37.5%*	130.3*	0.139*
CCCCCn1c(=O)[nH]c2cc(C(=O)NCCc3ccc(OC)c(OC)c3)ccc2c1=O	i	i	i	-1.21	-14.2	i	.	.	.	.	.
c1ccc(N2CCN(c3ncnc4scc(-c5cccs5)c34)CC2)cc1	-13.3*	-8.88*	i	-0.07	-9.9	i	42.5%*	i	35.5%*	148.3*	0.111*
CCOC(=O)Cc1csc(NC(=O)CN2CCCCC2)n1	i	i	i	0.58	-6.5	i	.	.	.	.	.
CC(=O)C1=NN(c2ccc(Cl)cc2)C(c2ccc3c(c2)OCO3)N(C(C)=O)N1C (centres undefined)	i	-8.83*	i	0.06	-6.6	i	.	.	.	95.3*	0.152*

Screens: PubChem, Johns Hopkins Ion Channel Center
